Compound activity deposited in PubChem by Columbia University Molecular Screening Center.
Insulin prom act = TRM-6 insulin promoter activation | TRM-6 cells (human fetal islet line), insulin promoter eGFP reporter, imaging; plate-scaled: unstimulated 0, stimulated control 100 | activation, % at 2 µM | 0.81% of 130,000 active;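 active = activation at 2 µM above a set limit, confirmed on inspection of the cell images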;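 also: share of cells whose green reporter signal exceeds an intensity cutoff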
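test system = TRM-6 insulin promoter–eGFP reporter cells | benchmarks = stimulated versus unstimulated wells as plate controls | read-out basis = percent cells above green-intensity threshold, converted to percent activation versus plate controls | detection = fixed-cell fluorescence microscopy, eGFP plus Hoechst | incubation = tamoxifen pre-incubation 15 h overnight, then compound exposure 48 h at 37 °C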
* marks the source's active call; other numbers are inactive results. This is one part of a sample in which hits are shown more often than they occur.

SMILES	Insulin prom act
CCOC(=O)CN1C(=O)S/C(=C/c2cc(C)n(C)c2C)C1=O	2
Nc1c(C(=O)Nc2ccc(S(=O)(=O)N3CCCC3)cc2)sc2nc3cc4c(cc3cc12)CCC4	182
O=c1c2ccccc2c(C=NCCCN2CCOCC2)c(O)n1Cc1ccccc1	-3
Cc1cc(C)c2c(=O)[nH]c(SCC(=O)c3ccc(C)c(C)c3)nc2n1	9
CCn1c(SCC(=O)NC(=O)NC(C)(C)C)nc2ccccc21	129*
CCOc1ccc(N2C(=O)/C(=C\c3ccccc3OC)S(=O)(=O)C2c2cccc([N+](=O)[O-])c2)cc1 (stereo unspecified)	7
COc1ccc(OC)c(C2=NOC(C(=O)Nc3cc(C)nn3-c3ccccc3)C2)c1 (stereo unspecified)	0
C/C(=N\Nc1ccc(C(F)(F)F)cn1)c1ccncc1	-2
CCOC(=O)C(NC(=O)c1ccccc1)(OCc1ccc(F)cc1)C(F)(F)F (stereo unspecified)	6
COC(=O)c1sc(OC)cc1OCc1ccc(C)cc1	3
Cc1noc(NS(=O)(=O)c2ccc(NC(=O)Nc3ccc(Cl)c(Cl)c3)cc2)c1C	-75
CC(C)CCN1C(=O)c2ccccc2C1C(=O)NCc1cccnc1 (stereo unspecified)	0
Nc1nc(CSc2nnnn2-c2ccccc2)nc(N2CCCc3ccccc32)n1	447*
O=C(CO/N=C/c1cccc([N+](=O)[O-])c1)NC1CCCCCC1	450*
COc1ccc(NC(=O)C2CCCN2C(=O)Nc2ccccc2)cc1OC (stereo unspecified)	-7
Cc1cc(C(=O)Nn2c(-c3ccncc3)nc3ccccc3c2=O)ccc1[N+](=O)[O-]	0
COc1cc(C2C(C(=O)c3ccc(C)o3)=C(O)C(=O)N2c2cc(C)on2)cc(Br)c1O (stereo unspecified)	5
CCCOc1ccc(C(NC(=O)CC(C)C)NC(=O)CC(C)C)cc1OC	0
COc1ccc(CCNc2cc(=O)[nH]c(N)n2)cc1	615*
C=CCN1C(=O)/C(=C/c2ccc(N(C)C)cc2)S/C1=N\c1nnc(CC)s1	163*
NS(=O)(=O)c1ccc(CCNC(=O)C2CCN(S(=O)(=O)c3cnc[nH]3)CC2)cc1	5
O=C1N(Cc2cccc(Cl)c2)C[C@@H]2C[C@@H](c3ccco3)N3CCC[C@@]123	683*
O=C(Nc1ncc(Cc2ccc(SC(F)F)cc2)s1)c1ccc(OC(F)F)cc1	157
Cc1cc(C)nc(NS(=O)(=O)c2ccc(NC(=O)COc3ccccc3)cc2)n1	-3
CCSc1n[nH]c(=S)s1	7
SMILES	Insulin prom act
Cc1ccc(C(=O)Nc2c3c(nn2C(C)(C)C)CS(=O)(=O)C3)cc1C	-9
CCCCN1C(=O)C2(NNc3ccccc3O2)c2ccccc21 (stereo unspecified)	170*
O=C(NCc1cccnc1)C1c2ccccc2C(=O)N1C1CCCC1 (stereo unspecified)	112
CCCCN1C(=O)C(O)(CC(=O)c2c(C)coc2C)c2ccccc21 (stereo unspecified)	2
Cc1cc(NC(=O)c2cnn3c(C(F)(F)F)cc(-c4ccccc4)nc23)no1	429*
CCOC(=O)c1oc2ccccc2c1NC(=O)COC	123
CCCc1c2ccccc2nc2ccccc12	-85
Cc1ccc(S(=O)(=O)CCC(=O)OC(C)C(=O)c2c(C)[nH]c3ccccc23)cc1 (stereo unspecified)	0
O=C(C/C=N\OCc1ccc([N+](=O)[O-])cc1)Nc1ccc(F)cc1F	-6
CCN(CC(=O)N1CCc2ccccc2C1)S(=O)(=O)c1ccc2ccccc2c1	-4
COc1ccc2[nH]c(=O)c(CN(C(=O)c3cccnc3)c3ccccc3OC)cc2c1	8
CCN(CC)C(=O)c1sc(NC(=O)C(Sc2ccccc2)c2ccccc2)c(C(=O)OC(C)C)c1C (stereo unspecified)	4
CS(=O)(=O)N1CCC(C(=O)N2CCN(c3ccccc3F)CC2)CC1	-6
Cc1nc2c(C(=O)NCCC(C)C)c[nH]n2c(=O)c1Cc1ccccc1F	0
CCOC(=O)N1CCN(C(=O)C2CCCN(S(=O)(=O)c3ccc(C)cc3)C2)CC1 (stereo unspecified)	0
N#CC1=C(N)C(C#N)(C#N)C(c2cccnc2)C2COCC=C12 (stereo unspecified)	0
Cc1ccc(NC(=O)CSc2nnc(-c3ccncc3)n2C)cc1S(=O)(=O)N1CCOCC1	-8
CC(C)C(c1nnnn1C1CCCCC1)N1CCN(c2ncccn2)CC1 (stereo unspecified)	-3
O=C(Nc1ccc(Oc2ccc(C(F)(F)F)cn2)c(Cl)c1)C1CC1	8
COc1ccc(-[n+]2c(C)cc(/C=C3\Sc4ccccc4N3C)cc2C)cc1	400*
Cc1noc(NS(=O)(=O)c2ccc(NC(=O)CSc3n[nH]c(-c4ccccc4)n3)cc2)c1C	154*
CCOCCCNC(=O)CN1C(=O)/C(=C/c2ccccc2)Sc2ccccc21	313*
O=C1c2ccccc2C(=O)N1CC(O)CNc1ccc(Br)cc1 (stereo unspecified)	-72
Cc1cc(C(F)(F)F)nn1CC(=O)NCc1cccs1	-7
O=C(Nc1ccccc1C(=O)NCc1ccco1)NC1CCCCC1	-10
SMILES	Insulin prom act
CC(=O)Nc1ccc(NC(=O)C(Cc2ccccc2)NC(=O)C2CCCCC2)cc1 (stereo unspecified)	-64
CC(=O)Nc1ccc(-n2cnnn2)cc1	512*
CC(C)(C)C(=O)CC(=O)Nc1ccc(Cl)c(N)c1	0
O=C(Nc1cccc([N+](=O)[O-])c1)c1ccc2c(c1)OCCO2	-5
COc1ccc(N2CCN(S(=O)(=O)c3ccc(Cl)s3)CC2)cc1	2
O=C(CN1CCCCC1)N/N=C/c1ccccc1OCc1ccccc1	0
CSc1ccc(OC2CCCCC2NS(=O)(=O)c2ccc(Cl)cc2)cc1 (stereo unspecified)	-100
COc1cnn(-c2ccc(C)cc2)c(=O)c1Cl	146
Nc1cccc(-c2ccc(CO)o2)c1	7
Cc1cc(-n2nc(C)cc2C)nc(N)n1	-8
CCN(CC)CCCN1C(=O)C(=O)/C(=C(/O)c2ccc3c(c2)OCCO3)C1c1ccco1 (stereo unspecified)	-6
O=C(c1ccco1)N1CCN(Cc2nc3cc(Cl)ccc3c(=O)[nH]2)CC1	-7
CSc1nsc(SC)c1C(=O)N1CCN(S(=O)(=O)c2ccc(C)cc2)C1C (stereo unspecified)	125*
Cc1cccc(-c2nsc(SCC(=O)Nc3nccs3)n2)c1	121*
N/C(=N\OC(=O)CCCOc1ccccc1)c1ccccc1	-4
O=C(CCn1cnc2ccccc2c1=O)Nc1nc2c(s1)CCCC2	510*
O=C(c1cc2cc(Cl)ccc2oc1=O)N1CCCC1	294
O=C(NCCc1cccs1)C1CC(c2ccc([N+](=O)[O-])cc2)=NO1 (stereo unspecified)	-4
COc1ccccc1N(CC(=O)NC(C)(C)C)C(=O)c1ccc(Cl)nc1	-7
COc1ccc(C(=O)NC=C2C(=O)OC(C)(C)OC2=O)cc1	0
O=C(O)c1cc(/C=N\O)ccc1OCc1ccccc1	2
N#C/C(=C/c1ccc(-c2ccccc2)o1)c1nc(-c2cccs2)cs1	456*
CC1(C)CC(=O)C(C(=S)Nc2ccccc2)=C(NC2CC(C)(C)NC(C)(C)C2)C1	0
COc1cc(/C(C)=N/N2CCOCC2)cc(OC)c1OC	0
Cc1cccc(NC(=O)Cn2cnc3c(oc4nc5c(cc43)COC(C)(C)C5)c2=O)c1	0
